Laboratory results taken from ChEMBL document CHEMBL1155153, “Measurement of voriconazole activity against Candida albicans, C. glabrata, and C. parapsilosis isolates using time-kill methods validated by high-performance liquid chromatography” (2007).
In brackets after ≈: the same amount, converted by molar mass.

How the values were obtained:
Type in all cases: functional
Candida albicans [1] = test: Antifungal activity against Candida albicans ATCC 90029 assessed as maximum log cell kill at 4 times MIC after >48 hrs by time-kill method
Candida parapsilosis [2] = test: Antifungal activity against Candida parapsilosis isolate 2 assessed as maximum log cell kill at 4 times MIC after 24 to 48 hrs by time-kill method
Summary of the method: (§1)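 Bloodstream isolate colonies from 48-h Sabouraud dextrose agar cultures were suspended in sterile water. […] Samples taken 0–72 h were plated for CFU. Value is the maximum log difference from drug-free control per time window. Run in duplicate.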

Candida albicans [3] = test: Antifungal activity against Candida albicans SC5314 assessed as maximum log cell kill at 4 times MIC after 24 to 48 hrs by time-kill method
Candida parapsilosis [4] = test: Antifungal activity against Candida parapsilosis isolate 1 assessed as maximum log cell kill at MIC after >48 hrs by time-kill method
Nakaseomyces glabratus [5] = test: Antifungal activity against Candida glabrata isolate 1 assessed as maximum log cell kill at MIC after 24 to 48 hrs by time-kill method
Nakaseomyces glabratus [6] = test: Antifungal activity against Candida glabrata isolate 2 assessed as maximum log cell kill at 4 times MIC after >48 hrs by time-kill method
Candida albicans [7] = test: Antifungal activity against Candida albicans ATCC 90029 assessed as maximum log cell kill at 16 times MIC after 24 hrs by time-kill method
Candida albicans [8] = test: Antifungal activity against Candida albicans ATCC 90029 assessed as maximum log cell kill at MIC after 24 hrs by time-kill method
Candida parapsilosis [9] = test: Antifungal activity against Candida parapsilosis isolate 1 assessed as maximum log cell kill at 16 times MIC after 24 hrs by time-kill method
Candida parapsilosis [10] = test: Antifungal activity against Candida parapsilosis isolate 1 by Etest; settings: Lodderomyces parapsilosis
Summary of the method: (§2)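 MIC by Etest, checked against the CLSI (NCCLS M27-A2) broth microdilution method. Both methods agreed within twofold.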

Nakaseomyces glabratus [11] = test: Antifungal activity against Candida glabrata isolate 1 assessed as maximum log cell kill at 16 times MIC after 24 to 48 hrs by time-kill method
Candida parapsilosis [12] = test: Antifungal activity against Candida parapsilosis isolate 2 assessed as maximum log cell kill at 4 times MIC after >48 hrs by time-kill method; summary of the method: as §1
Candida parapsilosis [13] = test: Antifungal activity against Candida parapsilosis isolate 2 assessed as maximum log cell kill at 16 times MIC after >48 hrs by time-kill method
Candida albicans [14] = test: Antifungal activity against Candida albicans ATCC 90029 assessed as maximum log cell kill at 16 times MIC after >48 hrs by time-kill method
Candida albicans [15] = test: Antifungal activity against Candida albicans SC5314 assessed as maximum log cell kill at MIC after 24 hrs by time-kill method
Candida albicans [16] = test: Antifungal activity against Candida albicans SC5314 by Etest; summary of the method: as §2
Candida parapsilosis [17] = test: Antifungal activity against Candida parapsilosis isolate 2 assessed as maximum log cell kill at 16 times MIC after 24 hrs by time-kill method
Candida parapsilosis [18] = test: Antifungal activity against Candida parapsilosis isolate 1 assessed as maximum log cell kill at MIC after 24 to 48 hrs by time-kill method
Nakaseomyces glabratus [19] = test: Antifungal activity against Candida glabrata isolate 2 assessed as maximum log cell kill at 4 times MIC after 24 hrs by time-kill method
Candida albicans [20] = test: Antifungal activity against Candida albicans ATCC 90029 assessed as maximum log cell kill at MIC after >48 hrs by time-kill method
Candida albicans [21] = test: Antifungal activity against Candida albicans ATCC 90029 assessed as maximum log cell kill at 16 times MIC after 24 to 48 hrs by time-kill method
Candida albicans [22] = test: Antifungal activity against Candida albicans SC5314 assessed as maximum log cell kill at 16 times MIC after 24 to 48 hrs by time-kill method
Nakaseomyces glabratus [23] = test: Antifungal activity against Candida glabrata isolate 1 by Etest; summary of the method: as §2
Candida albicans [24] = test: Antifungal activity against Candida albicans SC5314 assessed as maximum log cell kill at 16 times MIC after 24 hrs by time-kill method
Candida parapsilosis [25] = test: Antifungal activity against Candida parapsilosis isolate 1 assessed as maximum log cell kill at 4 times MIC after >48 hrs by time-kill method
Candida parapsilosis [26] = test: Antifungal activity against Candida parapsilosis isolate 1 assessed as maximum log cell kill at 4 times MIC after 24 hrs by time-kill method
Nakaseomyces glabratus [27] = test: Antifungal activity against Candida glabrata isolate 2 by Etest; summary of the method: as §2
Candida albicans [28] = test: Antifungal activity against Candida albicans ATCC 90029 assessed as maximum log cell kill at 4 times MIC after 24 to 48 hrs by time-kill method
Nakaseomyces glabratus [29] = test: Antifungal activity against Candida glabrata isolate 1 assessed as maximum log cell kill at 16 times MIC after >48 hrs by time-kill method
Nakaseomyces glabratus [30] = test: Antifungal activity against Candida glabrata isolate 1 assessed as maximum log cell kill at MIC after 24 hrs by time-kill method
Nakaseomyces glabratus [31] = test: Antifungal activity against Candida glabrata isolate 2 assessed as maximum log cell kill at 4 times MIC after 24 to 48 hrs by time-kill method
Nakaseomyces glabratus [32] = test: Antifungal activity against Candida glabrata isolate 1 assessed as maximum log cell kill at 4 times MIC after >48 hrs by time-kill method
Nakaseomyces glabratus [33] = test: Antifungal activity against Candida glabrata isolate 1 assessed as maximum log cell kill at 16 times MIC after 24 hrs by time-kill method
Nakaseomyces glabratus [34] = test: Antifungal activity against Candida glabrata isolate 2 assessed as maximum log cell kill at MIC after 24 hrs by time-kill method
Nakaseomyces glabratus [35] = test: Antifungal activity against Candida glabrata isolate 2 assessed as maximum log cell kill at MIC after 24 to 48 hrs by time-kill method
Candida parapsilosis [36] = test: Antifungal activity against Candida parapsilosis isolate 2 assessed as maximum log cell kill at 4 times MIC after 24 hrs by time-kill method; summary of the method: as §1
Candida parapsilosis [37] = test: Antifungal activity against Candida parapsilosis isolate 1 assessed as maximum log cell kill at MIC after 24 hrs by time-kill method
Candida parapsilosis [38] = test: Antifungal activity against Candida parapsilosis isolate 1 assessed as maximum log cell kill at 4 times MIC after 24 to 48 hrs by time-kill method
Candida parapsilosis [39] = test: Antifungal activity against Candida parapsilosis isolate 1 assessed as maximum log cell kill at 16 times MIC after >48 hrs by time-kill method
Nakaseomyces glabratus [40] = test: Antifungal activity against Candida glabrata isolate 1 assessed as maximum log cell kill at 4 times MIC after 24 hrs by time-kill method
Candida albicans [41] = test: Antifungal activity against Candida albicans ATCC 90029 by Etest; summary of the method: as §2
Candida albicans [42] = test: Antifungal activity against Candida albicans SC5314 assessed as maximum log cell kill at MIC after 24 to 48 hrs by time-kill method
Nakaseomyces glabratus [43] = test: Antifungal activity against Candida glabrata isolate 2 assessed as maximum log cell kill at MIC after >48 hrs by time-kill method
Nakaseomyces glabratus [44] = test: Antifungal activity against Candida glabrata isolate 1 assessed as maximum log cell kill at 4 times MIC after 24 to 48 hrs by time-kill method
Candida parapsilosis [45] = test: Antifungal activity against Candida parapsilosis isolate 2 assessed as maximum log cell kill at MIC after 24 hrs by time-kill method; summary of the method: as §1
Candida albicans [46] = test: Antifungal activity against Candida albicans ATCC 90029 assessed as maximum log cell kill at 4 times MIC after 24 hrs by time-kill method
Nakaseomyces glabratus [47] = test: Antifungal activity against Candida glabrata isolate 2 assessed as maximum log cell kill at 16 times MIC after >48 hrs by time-kill method
Nakaseomyces glabratus [48] = test: Antifungal activity against Candida glabrata isolate 2 assessed as maximum log cell kill at 16 times MIC after 24 hrs by time-kill method
Candida parapsilosis [49] = test: Antifungal activity against Candida parapsilosis isolate 2 assessed as maximum log cell kill at 16 times MIC after 24 to 48 hrs by time-kill method
Candida parapsilosis [50] = test: Antifungal activity against Candida parapsilosis isolate 2 assessed as maximum log cell kill at MIC after >48 hrs by time-kill method; summary of the method: as §1
Candida parapsilosis [51] = test: Antifungal activity against Candida parapsilosis isolate 1 assessed as maximum log cell kill at 16 times MIC after 24 to 48 hrs by time-kill method
Nakaseomyces glabratus [52] = test: Antifungal activity against Candida glabrata isolate 1 assessed as maximum log cell kill at MIC after >48 hrs by time-kill method
Candida albicans [53] = test: Antifungal activity against Candida albicans SC5314 assessed as maximum log cell kill at 4 times MIC after 24 hrs by time-kill method
Candida parapsilosis [54] = test: Antifungal activity against Candida parapsilosis isolate 2 by Etest; settings: Lodderomyces parapsilosis
Candida parapsilosis [55] = test: Antifungal activity against Candida parapsilosis isolate 2 assessed as maximum log cell kill at MIC after 24 to 48 hrs by time-kill method; summary of the method: as §1
Candida albicans [56] = test: Antifungal activity against Candida albicans ATCC 90029 assessed as maximum log cell kill at MIC after 24 to 48 hrs by time-kill method
Nakaseomyces glabratus [57] = test: Antifungal activity against Candida glabrata isolate 2 assessed as maximum log cell kill at 16 times MIC after 24 to 48 hrs by time-kill method

Molecule C[C@@H](c1ncncc1F)[C@](O)(Cn1cncn1)c1ccc(F)cc1F [VORICONAZOLE] has an LCK (Candida albicans [1]) of -1.9, an LCK (Candida parapsilosis [2]) of -2.13 and an LCK (Candida albicans [3]) of -0.53. It also gave an LCK (Candida parapsilosis [4]) of -0.67, an LCK (Nakaseomyces glabratus [5]) of -0.74 and an LCK (Nakaseomyces glabratus [6]) of -2.99. For the same molecule, the LCK (Candida albicans [7]) was -1.34, the LCK (Candida albicans [8]) was -1.23 and the LCK (Candida parapsilosis [9]) was -1.68. It also gave an MIC (Candida parapsilosis [10]) of 0.008 mg/L (≈ 0.0229 µM), an LCK (Nakaseomyces glabratus [11]) of -1 and an LCK (Candida parapsilosis [12]) of -1.12. It also gave an LCK (Candida parapsilosis [13]) of -4.15, an LCK (Candida albicans [14]) of -1.89 and an LCK (Candida albicans [15]) of -0.61. For the same molecule, the MIC (Candida albicans [16]) was 0.012 mg/L (≈ 0.0344 µM), the LCK (Candida parapsilosis [17]) was -3.93 and the LCK (Candida parapsilosis [18]) was -0.91. The LCK (Nakaseomyces glabratus [19]) was -1.1, the LCK (Candida albicans [20]) was -1.63 and the LCK (Candida albicans [21]) was -1.96. The LCK (Candida albicans [22]) was -0.58, the MIC (Nakaseomyces glabratus [23]) was 0.19 mg/L (≈ 0.544 µM) and the LCK (Candida albicans [24]) was -0.54. The LCK (Candida parapsilosis [25]) was -2.37, the LCK (Candida parapsilosis [26]) was -1.64 and the MIC (Nakaseomyces glabratus [27]) was 0.032 mg/L (≈ 0.0916 µM). For the same molecule, the LCK (Candida albicans [28]) was -1.84, the LCK (Nakaseomyces glabratus [29]) was -1.17 and the LCK (Nakaseomyces glabratus [30]) was -0.43. It also gave an LCK (Nakaseomyces glabratus [31]) of -2.39, an LCK (Nakaseomyces glabratus [32]) of -1.08 and an LCK (Nakaseomyces glabratus [33]) of -0.59. The LCK (Nakaseomyces glabratus [34]) was -1.02, the LCK (Nakaseomyces glabratus [35]) was -2.23 and the LCK (Candida parapsilosis [36]) was -2.7. The LCK (Candida parapsilosis [37]) was -0.99, the LCK (Candida parapsilosis [38]) was -2.67 and the LCK (Candida parapsilosis [39]) was -2.69. The LCK (Nakaseomyces glabratus [40]) was -0.49, the MIC (Candida albicans [41]) was 0.008 mg/L (≈ 0.0229 µM) and the LCK (Candida albicans [42]) was -0.56. The LCK (Nakaseomyces glabratus [43]) was -2.78, the LCK (Nakaseomyces glabratus [44]) was -0.78 and the LCK (Candida parapsilosis [45]) was -1.86. It also gave an LCK (Candida albicans [46]) of -1.34, an LCK (Nakaseomyces glabratus [47]) of -3.02 and an LCK (Nakaseomyces glabratus [48]) of -1.15. It also gave an LCK (Candida parapsilosis [49]) of -3.94, an LCK (Candida parapsilosis [50]) of -0.88 and an LCK (Candida parapsilosis [51]) of -2.74. The LCK (Nakaseomyces glabratus [52]) was -0.99, the LCK (Candida albicans [53]) was -0.51 and the MIC (Candida parapsilosis [54]) was 0.016 mg/L (≈ 0.0458 µM). It also gave an LCK (Candida parapsilosis [55]) of -1.03, an LCK (Candida albicans [56]) of -1.77 and an LCK (Nakaseomyces glabratus [57]) of -2.49.
